34 compounds from ChEMBL document CHEMBL3352195, “14,15-Epoxyeicosa-5,8,11-trienoic Acid (14,15-EET) surrogates: carboxylate modifications” (J Med Chem, 2014) can be followed below.

Where only a bound is given, the exact number is not on record here.

A short description of assay [1]: Vasorelaxant activity in bovine coronary artery assessed as reduction of U46619-induced contraction at 10 uM. The arrangement: scale not given: the % may be the effect or the level left. It counts as functional, Bos taurus. In outline: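 Precontracted bovine coronary artery rings were exposed to test agent at 10 μM. Relaxation is expressed as a percentage relative to a 14,15-EET control run in the same preparation. Bioassay determinations n = 3−5.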

Assay [2] is described as follows: Vasorelaxant activity in bovine coronary artery assessed as reduction of U46619-induced contraction. The class given is functional, tissue-based, Bos taurus. In outline:
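Bovine coronary artery rings, precontracted, exposed to compound to obtain a concentration–response for relaxation. The value is the EC50 for vasorelaxation. Bioassay determinations n = 3−5.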

Assay [3] addresses T1, Bifunctional epoxide hydrolase 2 (Homo sapiens, UniProt P34913).
T1 sequence (P34913 whole entry): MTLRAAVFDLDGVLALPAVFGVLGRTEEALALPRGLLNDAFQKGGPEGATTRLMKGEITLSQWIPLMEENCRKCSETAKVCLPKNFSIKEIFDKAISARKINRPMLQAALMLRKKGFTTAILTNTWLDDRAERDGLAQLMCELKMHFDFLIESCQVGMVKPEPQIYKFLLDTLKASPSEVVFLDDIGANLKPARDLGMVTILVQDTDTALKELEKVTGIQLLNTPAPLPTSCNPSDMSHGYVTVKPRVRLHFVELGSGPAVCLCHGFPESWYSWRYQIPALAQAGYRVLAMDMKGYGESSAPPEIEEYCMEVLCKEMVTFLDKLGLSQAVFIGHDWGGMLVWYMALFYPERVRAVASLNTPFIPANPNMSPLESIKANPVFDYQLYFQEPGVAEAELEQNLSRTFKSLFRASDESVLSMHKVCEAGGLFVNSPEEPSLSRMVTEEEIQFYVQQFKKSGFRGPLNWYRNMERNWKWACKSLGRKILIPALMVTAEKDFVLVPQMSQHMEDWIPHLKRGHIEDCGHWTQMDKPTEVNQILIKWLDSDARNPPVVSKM
In words: Inhibition of recombinant human sEH using CMNPC substrate by fluoresecent-based assay.

As for `CCCCCNC(=O)NCCCC/C=C\CCCCCCC1=NOS(=O)N1` (stereo not drawn), the Activity in assay [1] was found to be 109%. In addition, the EC50 in assay [2] is 340 nM.
On to `CCCCNC(=O)C(=O)NCCCC/C=C\CCCCCCc1noc(=S)[nH]1`, for which the Activity in assay [1] was determined as 116%. Moreover, the EC50 in assay [2] was determined as 360 nM. In assay [3], the IC50 was above 500 nM.
Take `CCCCCNC(=O)NCCCC/C=C\CCCCCCC(=O)OCCOCCOCCO`: the Activity in assay [1] is 72%. Besides, the EC50 in assay [2] worked out at 5100 nM.
With `CCCCCNC(=O)NCCCCCOc1cccc2sc(NC(C)=O)nc12`, in assay [1], the Activity was found to be 73%. In assay [2], the EC50 stood at 900 nM. Besides, the IC50 in assay [3] is above 500 nM.
Turning to `CCCCCCC(=O)N(CCCC/C=C\CCCCCCC(=O)OCCOCCOCCO)C(C)C`, in assay [1], the Activity was determined as 86%. The EC50 in assay [2] came out at 2900 nM. For the same compound, in assay [3], the IC50 is above 500 nM.
Turning to `CCCCCNC(=O)NCCCC/C=C\CCOc1cccc2sc(NC(C)=O)nc12`, the EC50 in assay [2] was 3300 nM.
For `CCCCCCC(=O)N(CCCC/C=C\CCCCCCC(=O)NCC(=O)O)C(C)C`, the Activity in assay [1] was 95%. Besides, in assay [2], the EC50 worked out at 1900 nM. Also, the IC50 in assay [3] was above 500 nM.
With `CCCCCNC(=O)NCCCC/C=C\CCCCCNS(=O)(=O)c1ccccc1`, in assay [2], the EC50 is 3400 nM.
As to `CCCCCN(C)C(=O)N(C)CCCC/C=C\CCCCCCC(=O)NCC(=O)O`, the Activity in assay [1] was found to be 92%. For the same compound, in assay [2], the EC50 stood at 2750 nM. Further, in assay [3], the IC50 was above 500 nM.
With `CCCCCNC(=O)NCCCC/C=C\CCCCCCc1nnn[nH]1`, in assay [1], the Activity came out at 119%. Also, in assay [2], the EC50 was 180 nM.
As to `CCCCCNC(=O)NCCCC/C=C\CCCCCS(=O)(=O)c1ccccc1O`, the EC50 in assay [2] was found to be 5000 nM.
Take `CCCCCNC(=O)NCCCC/C=C\CCCCCCC(=O)NS(=O)(=O)c1ccccc1`: in assay [1], the Activity is recorded as 73%. Moreover, the EC50 in assay [2] amounted to 6000 nM.
Consider `CCCCCNC(=O)NCCCC/C=C\CCCCOCC(=O)O`, for which the Activity in assay [1] came out at 49%.
For the compound `CCCCNC(=O)C(=O)NCCCCCOc1cccc2sc(NC(C)=O)nc12`, the Activity in assay [1] is 96%. In assay [2], the EC50 turned out to be 2400 nM. The IC50 in assay [3] was above 500 nM.
On to `CCCCCNC(=O)NCCCC/C=C\CCCCCCS(=O)(=O)[O-].[Na+]`, for which the Activity in assay [1] was determined as 63%. The EC50 in assay [2] turned out to be 7600 nM.
On the same counts, the results for `CCCCCNC(=O)NCCCC/C=C\CCCCCCC(=O)NS(C)(=O)=O` are 61% and 6700 nM.
`CCCCCNC(=O)NCCCC/C=C\CCCCCCP(=O)([O-])[O-].[Na+].[Na+]`: in assay [1], the Activity amounted to 71%. In addition, the EC50 in assay [2] was above 10000 nM.
On to `CCCCCNC(=O)NCCCC/C=C\CCCCCS(=O)(=O)c1ncn[nH]1`, for which, in assay [2], the EC50 was 3100 nM.
`CCCCNC(=O)C(=O)NCCCC/C=C\CCCCCCC(=O)OCCOCCOCCO`: in assay [1], the Activity worked out at 104%. In addition, the EC50 in assay [2] was 1500 nM. The IC50 in assay [3] was above 500 nM.
On the same counts, the results for `CCCCCCC(=O)N(CCCC/C=C\CCCCCCc1nnn[nH]1)C(C)C` are 74%, 1000 nM and above 500 nM.
Consider `CCCCCNC(=O)NCCCC/C=C\CCCCCCC(=O)N[C@@H](CC(=O)[O-])C(=O)[O-].[Na+].[Na+]`, for which the Activity in assay [1] was 91%. The EC50 in assay [2] amounted to 1600 nM.
On the same counts, the results for `CCCCCNC(=O)NCCCC/C=C\CCCCCCc1noc(=O)[nH]1` are 89% and 1100 nM.
For `CCCCCNC(=O)NCCCC/C=C\CCCCC[S+]([O-])c1ncn[nH]1` (stereo not drawn), the EC50 in assay [2] stood at 3500 nM.
For the compound `CCCCCNC(=O)NCCCC/C=C\CCCCCCc1nsc(=O)[nH]1`, the Activity in assay [1] stood at 54%. For the same compound, the EC50 in assay [2] turned out to be 2400 nM.
On the same counts, the results for `CCCCCNC(=O)NCCCC/C=C\CCCCCCCc1nnn[nH]1` are 110% and 1100 nM.
Regarding `CCCCCCC(=O)N(CCCCCOc1cccc2sc(NC(C)=O)nc12)C(C)C`, in assay [1], the Activity came out at 96%. Moreover, the IC50 in assay [3] is above 500 nM.
In the case of `CCCCCCC(=O)N(CCCC/C=C\CCCCCCC1=NOS(=O)N1)C(C)C` (stereo not drawn), in assay [1], the Activity was determined as 109%. Further, in assay [2], the EC50 stood at 320 nM. For the same compound, in assay [3], the IC50 is above 500 nM.
In the case of `CCCCCNC(=O)NCCCC/C=C\CCCCCSc1ncn[nH]1`, the EC50 in assay [2] came out at 9800 nM.
`CCCCCNC(=O)NCCCC/C=C\CCCCCSc1ccccc1O`: the EC50 in assay [2] is above 10000 nM.
On the same count and under the same terms, the same measure for `CCCCCNC(=O)NCCCC/C=C\CCCCCC1SC(=O)NC1=O` (stereo not drawn): above 10000 nM.
Consider `CCCCCNC(=O)NCCCC/C=C\CCCCCCc1noc(=S)[nH]1`, for which, in assay [1], the Activity worked out at 93%. For the same compound, the EC50 in assay [2] was found to be 3300 nM.
With `CCCCNC(=O)C(=O)NCCCC/C=C\CCCCCCc1nnn[nH]1`, the Activity in assay [1] came out at 96%. For the same compound, in assay [2], the EC50 is 1700 nM. For the same compound, the IC50 in assay [3] was above 500 nM.
With `CCCCCNC(=O)NCCCC/C=C\CCCCCSc1nnn[nH]1`, the EC50 in assay [2] was determined as 3700 nM.
As for `CCCCCC1OC1C/C=C\C/C=C\C/C=C\CCCC(=O)O` (stereo not drawn), the Activity in assay [1] was found to be 85%. Moreover, in assay [2], the EC50 was found to be 2200 nM.
